In the library only some 3.5% were active in any assay of this set; here they are far more common.
APP 5'UTR act: activates APP 5'UTR luciferase reporter; SH-SY5Y APP 5'UTR luciferase reporter, luminescence; zero percent = DMSO vehicle wells; AID 1276; activation, % at 2 µM; hit rate 1% among 190,000;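 active = activation above a set limit, based on mean plus 3 SD of controls, cut at about 140% in these data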
FLuc act counter: affects firefly luciferase, flagging false hits in luciferase stimulation screens; 200,000 tested, under 10 active; ATPlite luciferase biochemical, luminescence, 10 min; 0 = ATP-free wells, 1 = DMSO control; activation factor at 10 µM; AID 1027; P08659;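 active = luciferase activation factor, scaled between plate controls, of at least 2 with compound at 10 µM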
Target sequence (P08659 whole entry, looked up): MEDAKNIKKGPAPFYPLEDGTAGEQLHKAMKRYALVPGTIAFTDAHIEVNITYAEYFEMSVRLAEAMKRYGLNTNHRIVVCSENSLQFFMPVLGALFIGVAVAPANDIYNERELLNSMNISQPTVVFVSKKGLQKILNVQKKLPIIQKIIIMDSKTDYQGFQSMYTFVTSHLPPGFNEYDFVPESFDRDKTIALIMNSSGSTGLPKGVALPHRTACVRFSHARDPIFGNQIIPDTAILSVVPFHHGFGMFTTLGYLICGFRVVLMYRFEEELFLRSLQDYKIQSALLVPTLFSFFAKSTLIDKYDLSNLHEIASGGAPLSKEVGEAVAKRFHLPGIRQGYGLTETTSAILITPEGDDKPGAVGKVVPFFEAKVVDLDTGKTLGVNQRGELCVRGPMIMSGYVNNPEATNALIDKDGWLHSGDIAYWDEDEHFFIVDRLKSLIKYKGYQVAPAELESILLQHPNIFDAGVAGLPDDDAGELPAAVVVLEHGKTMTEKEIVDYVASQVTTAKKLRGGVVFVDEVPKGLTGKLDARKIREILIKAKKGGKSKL
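assay system = Luciferase/luciferin detection reagent, cell-free biochemical luciferase assay | also added = ATP substrate | times = 10 min post-reagent at room temperature | measured by = luminescence from luciferase reaction | measure = luciferase activation, seen as luminescence increase over controls | benchmarks = low control with PBS replacing ATP, high control enzyme plus ATP without compound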
STAT1 activator: STAT1 signaling activation; hit rate 2.6% among 200,000; activation (% of control), % at 5.5 µM; NIH 3T3 STAT1-luciferase reporter, IFN-gamma, luminescence; 100% = IFN-gamma alone, no compound; AID 932;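 active = activation above the screen-wide mean activation plus 3 SD, cut at about 130% in these data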;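 note: raw ratio to IFN-gamma control signal so 100% means no change and 0% no light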
NF-kB neuron act: compounds increasing NF-kB expression in human neuronal cells; NF-kB reporter expression; active compounds read high; fold change at 12.5 µM; hit rate 1.6% among 190,000; AID 1239; in the data active = fold change above about 3.3
FLuc inhib CS: Photinus pyralis luciferase inhibition counter-screen; ATPLite firefly luciferase biochemical luminescence, 10 min; inhibition, % at 10 µM; hit rate 1.5% among 200,000; AID 1006;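 active = inhibition above about 50% when tested at 10 µM, limit read from the data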
Pf gamet viab: kills late stage P. falciparum gametocytes. P. falciparum stage V gametocytes, ATP luminescence, 24 h. inhibition, % at 10.9 µM. hit rate 0.065% among 150,000;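 active = inhibition above the mean plus 3 SD of compounds within the control limits, set per campaign, cut at about 38% in these data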;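 note: 0% = DMSO wells and 100% = medium only without gametocytes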
* hit, by the source's call; · = no result shown.

SMILES | APP 5'UTR act | FLuc act counter | STAT1 activator | NF-kB neuron act | FLuc inhib CS | Pf gamet viab
CC(=O)Nc1ccc(NC(=O)c2c(C)nc3ccccn23)cc1 | -1 | 1 | 100 | 1.4 | -3 | ·
Oc1ccc2c(c1)oc1cc(O)ccc12 | 2 | 1 | 95 | 7* | -1 | ·
COc1ccc(C(=O)N/N=C(\C)CC(=O)Nc2cccc(C(F)(F)F)c2)cc1 | · | · | · | · | · | 12
COc1ccc2c(c1OC)C(=O)N1c3ccccc3SC21 (stereo unspecified) | 79 | 0.5 | 149* | 2 | 54* | ·
CC(=O)Nc1ccc2nc(NC(=O)CCc3ccccc3)sc2c1 | 8 | 1 | 134* | 1.1 | -3 | ·
S=C(Nc1ccc2nc(-c3ccccn3)c(-c3ccccn3)nc2c1)N1CCCCC1 | -6 | 0.9 | 97 | 0.95 | 13 | ·
CC(/C=N/NC(=O)c1cccnc1)=C\c1ccccc1 | 21 | 0.4 | 127 | 1.8 | 65* | 2
Oc1ccc(-c2csc(Nc3ncccn3)n2)cc1 | 173* | 0.4 | 146* | 9.1* | 56* | 1
N#CCn1cnc2sc(-c3ccccc3)cc2c1=O | 19 | 0.9 | 123 | 1.7 | 6 | -9
O=C(NCc1ccco1)Nc1ccc(Br)cc1Cl | 43 | 1 | 133* | 1.7 | 3 | ·
Cc1cc(NC(=O)c2ccc(Cl)cc2)no1 | 126 | 0.4 | 116 | 2.9 | 59* | ·
C(=C\c1ccco1)/c1ccc2ccccc2n1 | · | · | · | · | · | -10
c1ccc(CSc2ccc(-c3ccco3)nn2)cc1 | 110 | 0.2 | 145* | 3.9* | 83* | ·
COC(=O)c1ccccc1NC(=O)N1c2ccccc2Sc2ccccc21 | 16 | 1 | 94 | 0.95 | -3 | 8
N=C1N(/N=C/c2ccccc2)C(=Nc2ccccc2)C(=S)N1c1ccccc1 | 20 | 1 | 132* | 2.3 | -2 | -6
CCOc1cccc(=O)c2c(C)n(C)c(C)c12 | -4 | 1.1 | 92 | 0.93 | -11 | 3
Cc1cccc(-n2nc([N+](=O)[O-])c(=NC3CCN(Cc4ccccc4)CC3)n2O)c1 | -14 | 1.1 | 96 | 1.2 | -9 | -2
CC(=O)c1cccc(NC(=O)c2cc3nc(C)cc(C)n3n2)c1 | 92 | 0.8 | 145* | 0.99 | 22 | -10
Cc1ccc(N=Nc2c(C)[nH]n(C(N)=S)c2=O)cc1 | 48 | 0.7 | 137* | 2.6 | 33 | -25
CCn1cc(C2=NC(C(C)C)CO2)c2ccccc21 (stereo unspecified) | 8 | 1 | 102 | 1.1 | -5 | ·
Cn1c(SCC(=O)N2CCc3ccccc32)nnc1-c1ccc(S(=O)(=O)N2CCCC2)cc1 | -10 | 1 | 101 | 0.75 | 0 | 6
O=C(Cn1nc(C(=O)O)c2ccccc2c1=O)NCCC1=CCCCC1 | -25 | 1.1 | 104 | 0.84 | -6 | ·
CNC(=O)c1ccsc1NC(=O)c1coc2ccccc2c1=O | 12 | 0.8 | 126 | 1 | 21 | ·
NNc1nc(-c2ccccc2Cl)nc2ccccc12 | · | · | · | · | · | 19
C/C(=N/NC(=O)c1ccoc1C)c1ccc(N2CCOCC2)cc1 | 202* | 1 | 146* | 1.8 | 4 | 1
SMILES | APP 5'UTR act | FLuc act counter | STAT1 activator | NF-kB neuron act | FLuc inhib CS | Pf gamet viab
O=C(Cn1cc(SCc2cccc(Cl)c2)c2ccccc21)N1CCOCC1 | -16 | 1 | 106 | 1.7 | 4 | ·
Cn1ncc2c(Nc3ccc4ccccc4c3)ncnc21 | 81 | 0.9 | 145* | 2.5 | 5 | -11
O=C(c1cc(Cl)c(=O)n(Cc2ccc(Cl)cc2)c1)N1CCOCC1 | 6 | 1.1 | 105 | 1 | -8 | -27
O=C(Nc1nc2c(s1)CCc1ccccc1-2)c1cccs1 | 44 | 1 | 109 | 1.5 | -3 | ·
Cc1nc2ccccn2c1C(=O)Nc1ccc(Cl)cc1 | 35 | 0.9 | 140* | 2.2 | 13 | 4
O=C(CN(Cc1ccccc1F)C(=O)Cn1nnc(-c2cccs2)n1)NCC1CCCO1 (stereo unspecified) | 1 | 1.1 | 103 | 1.2 | -9 | 5
COC(=O)C1C(=O)c2c([nH]c(C(=O)OC3CCCC3)c2C)CC1C (stereo unspecified) | 109 | 0.4 | 144* | 3.4* | 56* | -4
CCCC/C=C1\CCc2c([nH]c3ccccc23)C1=O | 20 | 1 | 125 | 1.7 | 1 | 7

Screening data as filed in PubChem BioAssay.
